Experimental data pooled from the literature.
Compare with care: the assays were run in different laboratories.
Target: SRSF protein kinase 3 (SRPK3, Homo sapiens, UniProt Q9UPE1)

SMILES | observed | technique | concentration | remaining binding [%]
CCCCN(CCCC)C(=O)CN1C[C@@H](c2cc(OC)c3c(c2)OCO3)[C@H](C(=O)O)[C@H]1CC(C)(C)CCC | cell-free assay | competition with immobilised ligand | 1 µM | 100
CN(C)c1nccc(-c2cnn3ncccc23)n1 | binding | – | 1 µM | 92
C[C@H](NC(=O)c1cnc2n1[C@](C)(Cc1ccc(C#N)cc1)C(=O)N2c1cc(Cl)c(F)c(Cl)c1)C(=O)NC1(c2ccccn2)CC1 | cell-free assay | competition with immobilised ligand | 1 µM | 100
Nc1ncc2c(n1)-c1c([nH]c3ccc(C#CC4CC4)cc13)CCCC2 | binding | competition with immobilised ligand | 1 µM | 90
N#Cc1ccccc1CSc1nnc2c(n1)[nH]c1ccccc12 | binding | competition with immobilised ligand | 10 µM | 75
C[C@@H]1CN(c2ccc3ncc(-c4ccc5[nH]nc(C6CC6)c5c4)n3n2)C[C@H](C)O1 | binding | competition with immobilised ligand | 50 nM | 97
COc1cnc(Nc2cccc(S(N)(=O)=O)c2)nc1N1CCN(c2ccccc2)CC1 | binding | competition with immobilised ligand | 1 µM | 95
O=C(NCC1CCOCC1)c1n[nH]cc1NC(=O)c1c(F)cccc1F | binding | competition with immobilised ligand | 1 µM | 83
CCCOc1ccc([C@@H]2[C@@H](C(=O)O)[C@H](c3ccc4c(c3)OCO4)CN2CC(=O)Nc2c(CC)cccc2CC)cc1 | cell-free assay | competition with immobilised ligand | 1 µM | 93
CN(CCCC(F)(F)F)c1nccc(-c2cnn3ncccc23)n1 | binding | – | 1 µM | 100
CCN1CCN(Cc2ccc(C(=O)Nc3ccc(C)c(Oc4ccc5c(c4)CC(=O)N5)c3)cc2C(F)(F)F)CC1 | binding | competition with immobilised ligand | 1 µM | 99
C[C@@H](c1ccc(-n2cnc3c(N)ncnc32)cc1)N1CCc2nn(C)c(Cc3ccccc3)c2C1=O | binding | competition with immobilised ligand | 0.1 µM | 76
N[C@@H]1CCN(c2nccc(-c3cnn4ncccc34)n2)C1 | binding | – | 1 µM | 81
CC(=O)N1CCC(c2ccc(C(=O)NC3=NCCN3)cc2C(F)(F)F)CC1 | cell-free assay | competition with immobilised ligand | 1 µM | 100
C[C@@H]1CCN(c2nccc(-c3cnn4ncccc34)n2)C1 | binding | – | 1 µM | 55
Cc1c(NC(=O)c2cc(C(N)=O)nc3cc(F)ccc23)c(C(F)(F)F)nn1Cc1ccc(C#N)cc1 | cell-free assay | competition with immobilised ligand | 1 µM | 100
O=C(NCCCN1CCOCC1)c1ccc(Nc2ncc(Cl)c(-c3ccc(Cl)s3)n2)cc1 | binding | competition with immobilised ligand | 1 µM | 100
CC(C)(C)c1ccc(-c2nc(CBr)nn2-c2cccc(O)c2)cc1 | cell-free assay | competition with immobilised ligand | 10 µM | 100
c1cnn2ncc(-c3ccnc(N4CCC45COC5)n3)c2c1 | binding | – | 1 µM | 66
CO[C@H]1CC[C@H](CNc2ccc(S(=O)(=O)NC(=O)c3ccc(N4CCN(CC5=C(c6ccc(Cl)cc6)CC(C)(C)CC5)CC4)cc3Oc3cnc4[nH]ccc4c3)cc2[N+](=O)[O-])CC1 | cell-free assay | competition with immobilised ligand | 1 µM | 100
CN(C)c1ncc(F)c(-c2cnn3ncccc23)n1 | binding | – | 1 µM | 100
FC(F)(F)Oc1cccc(-c2cnc3ccc(-c4ccncc4)nn23)c1 | binding | competition with immobilised ligand | 5 µM | 41
Cc1c(C(=O)O)cc(-c2ccc(C3CCNCC3)cc2)c2ccc(-c3ccc(C(F)(F)F)cc3)cc12 | binding | competition with immobilised ligand | 1 µM | 100
O=C(c1ccc(Nc2ncc(Cl)c(-c3ccc(Cl)s3)n2)cc1)N1CCC(N2CCCC2)CC1 | binding | competition with immobilised ligand | 1 µM | 100
